In ChEMBL document CHEMBL1142652, “5-(2-aminoethyl)dibenzo[c,h][1,6]naphthyridin-6-ones: variation of n-alkyl substituents modulates sensitivity to efflux transporters associated with multidrug resistance” (J Med Chem, 2005):

Key:
P388 = experiment: Inhibitory concentration against P388 cell line in mouse leukemia was determine; format: functional, cell-based
In short: (§1)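 MTT microtiter tetrazolium assay. Cells exposed continuously for 4 days to varying drug concentrations, MTT read at the end of day 4. An untreated control ran in each assay. IC50 taken; each assay done at least twice in six replicate wells. Sources: RPMI 8402 human lymphoblasts and CPT-resistant CPT-K5; P388 mouse leukemia and CPT-resistant TOP1-deficient P388/CPT45; KB3-1 with KBV-1 (MDR1) and KBH5.0 (BCRP, selected stepwise against Hoechst 33342).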

RPMI 8402 [1] = experiment: Inhibitory concentration against lymphoblast RPMI 8402 cell line was determined; format: functional, cell-based; details: Homo sapiens; in short: as §1
RPMI 8402 [2] = experiment: Cytotoxicity against camptothecin-resistant RPMI 8402; format: functional, cell-based; details: Homo sapiens; in short: as §1
[3] = Inhibitory concentration against KB/V-1 cells overexpress MDR1; format: functional, cell-based; details: Homo sapiens; in short: as §1
[4] = Inhibitory concentration against camptothecin-resistant variant of P388 cell line was determined; format: functional, cell-based, Mus musculus; in short: as §1
KB 3-1 [5] = experiment: Inhibitory concentration against KB3-1 cell line was determined; format: functional, cell-based; details: Homo sapiens; in short: as §1
KB 3-1 [6] = experiment: Inhibitory concentration against KBH5.0 cells overexpress BCRP; format: functional, cell-based; details: Homo sapiens, KBH5.0 cell; in short: as §1
[7] = target: T1, DNA topoisomerase 1 (Homo sapiens) (UniProt P11387); experiment: Relative topoisomerase I-mediated plasmid DNA cleavage compared to topotecan; format: functional
T1 sequence (whole entry): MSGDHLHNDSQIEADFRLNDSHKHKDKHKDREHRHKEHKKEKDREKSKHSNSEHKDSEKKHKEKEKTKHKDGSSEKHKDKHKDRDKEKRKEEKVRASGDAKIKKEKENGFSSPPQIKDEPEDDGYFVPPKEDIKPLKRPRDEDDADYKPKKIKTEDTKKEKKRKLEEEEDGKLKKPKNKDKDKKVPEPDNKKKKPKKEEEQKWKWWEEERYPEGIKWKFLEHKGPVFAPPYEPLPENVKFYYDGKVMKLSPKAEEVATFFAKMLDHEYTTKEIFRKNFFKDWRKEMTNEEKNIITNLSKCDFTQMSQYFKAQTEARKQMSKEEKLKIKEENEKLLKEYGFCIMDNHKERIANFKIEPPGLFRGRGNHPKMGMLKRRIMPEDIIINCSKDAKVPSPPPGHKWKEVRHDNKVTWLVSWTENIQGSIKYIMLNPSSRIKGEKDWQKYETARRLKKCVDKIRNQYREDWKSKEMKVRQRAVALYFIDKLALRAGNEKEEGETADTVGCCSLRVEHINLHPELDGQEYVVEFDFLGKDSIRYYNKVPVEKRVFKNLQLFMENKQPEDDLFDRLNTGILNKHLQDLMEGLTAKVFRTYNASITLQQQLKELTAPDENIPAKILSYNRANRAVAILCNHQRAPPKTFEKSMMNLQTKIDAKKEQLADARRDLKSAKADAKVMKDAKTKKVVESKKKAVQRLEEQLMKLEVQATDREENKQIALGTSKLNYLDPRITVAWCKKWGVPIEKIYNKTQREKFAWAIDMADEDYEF
In short: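 Recombinant human topoisomerase I (T7-expressed in E. coli as a fusion protein). End-labeled plasmid YepG, CsCl-purified, incubated with drug and enzyme 30 min at 37 °C. Gel autoradiograms, typically 24 h exposure. Value is REC: concentration relative to topotecan (set at 1.0) that gives the same cleavage.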

Row | SMILES | IC50 (P388) [nM] | IC50 (RPMI 8402 [1]) [nM] | IC50 (RPMI 8402 [2]) [nM] | IC50 [3] [nM] | IC50 [4] [nM] | IC50 (KB 3-1 [5]) [nM] | IC50 (KB 3-1 [6]) [nM] | Activity [7]
1 | CCN(CC)CCn1c(=O)c2cc(OC)c(OC)cc2c2cnc3cc4c(cc3c21)OCO4 | 4 | 6 | 850 | 15 | 150 | 4 | 5 | 1.4
2 | COc1cc2c(=O)n(CCN3CCC(C)CC3)c3c4cc5c(cc4ncc3c2cc1OC)OCO5 | 14 | 30 | 450 | 50 | 190 | 30 | 40 | > 100
3 | CC[C@@]1(O)C(=O)OCc2c1cc1n(c2=O)Cc2cc3c(CN(C)C)c(O)ccc3nc2-1 [TOPOTECAN] | – | 21 | > 10000 | – | > 10000 | – | 440 | –
4 | COc1cc2c(=O)n(CCN3CCCCC3)c3c4cc5c(cc4ncc3c2cc1OC)OCO5 | 6 | 7 | 400 | 13 | 50 | 4 | 9 | 0.6
5 | COc1cc2c(=O)n(CCN3CCNCC3)c3c4cc5c(cc4ncc3c2cc1OC)OCO5 | 60 | 90 | 2700 | 1900 | 300 | 100 | 530 | 4.3
6 | CCN(CCn1c(=O)c2cc(OC)c(OC)cc2c2cnc3cc4c(cc3c21)OCO4)Cc1ccccc1 | 50 | 77 | 7500 | 400 | 360 | 180 | 330 | 12.3
7 | CCN(CCn1c(=O)c2cc(OC)c(OC)cc2c2cnc3cc4c(cc3c21)OCO4)C(C)C | 4 | 5 | 310 | 21 | 120 | 3 | 8 | 0.17
8 | COc1cc2c(=O)n(CCN)c3c4cc5c(cc4ncc3c2cc1OC)OCO5 | 3 | 4 | 250 | 15 | 27 | 5 | 12 | 0.02
9 | COc1cc2c(=O)n(CCN(Cc3ccccc3)C(C)C)c3c4cc5c(cc4ncc3c2cc1OC)OCO5 | 230 | 300 | 5900 | 4000 | 650 | 800 | 500 | 7.4
10 | CNCCn1c(=O)c2cc(OC)c(OC)cc2c2cnc3cc4c(cc3c21)OCO4 [GENZ-644282] | 0.3 | 0.3 | 250 | 22 | 70 | 0.4 | 0.5 | 0.1 µM
11 | COc1cc2c(=O)n(CCN3CCCC3)c3c4cc5c(cc4ncc3c2cc1OC)OCO5 | 6 | 3 | 390 | 8 | 60 | 3 | 4 | 0.3
12 | COc1cc2c(=O)n(CCN(Cc3ccccc3)Cc3ccccc3)c3c4cc5c(cc4ncc3c2cc1OC)OCO5 | 250 | 380 | 1950 | 360 | 500 | 300 | 300 | 15
13 | COc1cc2c(=O)n(CCN3CCN(Cc4ccccc4)CC3)c3c4cc5c(cc4ncc3c2cc1OC)OCO5 | 250 | 400 | 700 | 700 | 200 | 500 | 750 | 1000
14 | COc1cc2c(=O)n(CCNCc3ccccc3)c3c4cc5c(cc4ncc3c2cc1OC)OCO5 | 16 | 16 | 280 | 35 | 180 | 6 | 10 | 0.5
15 | COc1cc2c(=O)n(CCN(C(C)C)C(C)C)c3c4cc5c(cc4ncc3c2cc1OC)OCO5 | 6 | 8 | 600 | 40 | 200 | 5 | 40 | 4.7
16 | COc1cc2c(=O)n(CCN3CCN(C)CC3)c3c4cc5c(cc4ncc3c2cc1OC)OCO5 | 230 | 300 | 5900 | 2500 | 650 | 500 | 400 | 1000
17 | COc1cc2c(=O)n(CCN(C)C)c3c4cc5c(cc4ncc3c2cc1OC)OCO5 | – | – | – | – | 230 | – | 6 | 0.3
18 | COc1cc2c(=O)n(CCNC(C)C)c3c4cc5c(cc4ncc3c2cc1OC)OCO5 | 1 | 3 | 180 | 5 | 30 | 5 | 6 | 0.3
19 | COc1cc2c(=O)n(CCN(C)Cc3ccccc3)c3c4cc5c(cc4ncc3c2cc1OC)OCO5 | 38 | 53 | 2000 | 300 | 450 | 50 | 150 | 15.8
20 | COc1cc2c(=O)n(CCNC(C)(C)C)c3c4cc5c(cc4ncc3c2cc1OC)OCO5 | 2 | 2 | 220 | 16 | 37 | 3 | 6 | 0.1
21 | CCNCCn1c(=O)c2cc(OC)c(OC)cc2c2cnc3cc4c(cc3c21)OCO4 | 0.7 | 2 | 170 | 16 | 30 | 1 | 5 | 0.1
22 | COc1cc2c(=O)n(CCN(C)C(C)C)c3c4cc5c(cc4ncc3c2cc1OC)OCO5 | 6 | 8 | 630 | 3 | 71 | 3 | 4 | 0.03
23 | COc1cc2c(=O)n(CCN(Cc3ccccc3)C(C)(C)C)c3c4cc5c(cc4ncc3c2cc1OC)OCO5 | 200 | 850 | 5750 | 2500 | 1850 | 190 | 500 | > 1000
